Values after ≈ are worked out from the molar mass of the structure shown.
Assays:
[1] = Lipophilicity, logP of the compound; format: physicochemical; conditions: octanol/water
[2] = Aqueous solubility of the compound at pH 2.2 incubated for 24 hrs under shaking condition by LC-UV analysis; format: physicochemical; conditions: aqueous medium
How it was run: (§1)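 The highest concentration tested was 250 μM, so results are capped at that level. Values are reported in µg/ml.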

[3] = Aqueous solubility of the compound at pH 4.5 incubated for 24 hrs under shaking condition by LC-UV analysis; format: physicochemical; conditions: aqueous medium; how it was run: as §1
[4] = Aqueous solubility of the compound at pH 6.8 incubated for 24 hrs under shaking condition by LC-UV analysis; format: physicochemical; conditions: aqueous medium; how it was run: as §1
[5] = Metabolic stability in human liver microsomes assessed as hepatic blood flow at 1 uM preincubated with compound followed by NADPH addition by LC-MS/MS analysis; format: ADME, Microsome; conditions: read-out: QH
[6] = Octanol-water partition coefficient, logD of the compound at pH 2 by HPLC analysis; format: physicochemical
[7] = Octanol-water partition coefficient, logD of the compound at pH 11 by HPLC analysis; format: physicochemical
[8] = Permeability of the compound at pH 7.4 by PAMPA assay; format: ADME; conditions: read-out: permeability

## O=C(Nc1ccc2ccccc2c1)c1cccnc1
[1]; read-out: logP
  logP: 2.4
[2]
  solubility thermodynamic at 24 h: > 50 µg/mL
[3]
  solubility thermodynamic at 24 h: 6 µg/mL (≈ 24.2 µM)
[4]
  solubility thermodynamic at 24 h: 4 µg/mL (≈ 16.1 µM)
[5]
  hepatic extraction ratio at 1 µM: 0.67
[6]; read-out: logD
  logD: 1.4
[7]; read-out: logD
  logD: 2.4

## NC(=O)C1CCN(C(=O)c2cccc3ccccc23)CC1
[1]
  logP: 0.8
[8]
  Papp: 0.2 ×10⁻⁶ cm/s
[2]
  solubility thermodynamic at 24 h: > 70 µg/mL
[3]
  solubility thermodynamic at 24 h: > 71 µg/mL
[4]
  solubility thermodynamic at 24 h: > 71 µg/mL
[5]
  hepatic extraction ratio at 1 µM: < 0.23
[6]
  logD: 1.3
[7]; read-out: logD
  logD: 0.8

## COC(=O)c1ccc2[nH]cc(C(=O)c3ccccc3)c2c1
[1]
  logP: 2.5
[8]
  Papp: 2.8 ×10⁻⁶ cm/s
[2]
  solubility thermodynamic at 24 h: < 1 µg/mL
[3]
  solubility thermodynamic at 24 h: < 1 µg/mL
[4]
  solubility thermodynamic at 24 h: < 1 µg/mL
[6]
  logD: 2.9
[7]; read-out: logD
  logD: 2.5

## COC(=O)c1ccc2c(C(=O)c3ccccc3)cc(C(=O)c3ccccc3)c-2cc1
[1]; read-out: logP
  logP: 5.5
[8]
  Papp: 0.3 ×10⁻⁶ cm/s
[2]
  solubility thermodynamic at 24 h: < 1 µg/mL
[3]
  solubility thermodynamic at 24 h: < 1 µg/mL
[4]
  solubility thermodynamic at 24 h: < 1 µg/mL
[6]; read-out: logD
  logD: 5.6
[7]; read-out: logD
  logD: 5.5

## COC(=O)c1ccc2ccc(C(=O)c3ccccc3)c-2cc1
[1]; read-out: logP
  logP: 4.7
[8]
  Papp: 0.1 ×10⁻⁶ cm/s
[2]
  solubility thermodynamic at 24 h: < 1 µg/mL
[3]
  solubility thermodynamic at 24 h: < 1 µg/mL
[4]
  solubility thermodynamic at 24 h: < 1 µg/mL
[6]; read-out: logD
  logD: 4.8
[7]; read-out: logD
  logD: 4.7

## Cn1c(NC(=O)Cn2ccccc2=O)cc2ccccc21
[1]
  logP: 1.1
[8]
  Papp: 3.3 ×10⁻⁶ cm/s
[4]
  solubility thermodynamic at 24 h: 3 µg/mL (≈ 10.7 µM)
[5]
  hepatic extraction ratio at 1 µM: < 0.23
[6]
  logD: 1.5
[7]
  logD: 1.5

## O=C(Cn1ccccc1=O)Nc1cc2ccccc2[nH]1
[1]
  logP: 0.4
[8]
  Papp: 0.1 ×10⁻⁶ cm/s
[2]
  solubility thermodynamic at 24 h: > 60 µg/mL
[3]
  solubility thermodynamic at 24 h: > 67 µg/mL
[4]
  solubility thermodynamic at 24 h: > 67 µg/mL
[5]
  hepatic extraction ratio at 1 µM: < 0.23
[6]
  logD: 1
[7]
  logD: 1

## c1ccc2cc(CN3CCCCC3)ccc2c1
[1]; read-out: logP
  logP: > 5.5
[8]
  Papp: 4.6 ×10⁻⁶ cm/s
[2]
  solubility thermodynamic at 24 h: 34 µg/mL (≈ 151 µM)
[3]
  solubility thermodynamic at 24 h: 30 µg/mL (≈ 133 µM)
[4]
  solubility thermodynamic at 24 h: 27 µg/mL (≈ 120 µM)
[5]
  hepatic extraction ratio at 1 µM: 0.72
[6]; read-out: logD
  logD: 0.9
[7]; read-out: logD
  logD: > 5.5

## COC(=O)c1ccc2c(C(=O)N(C)C)cn(C)c2c1
[1]
  logP: 1.4
[8]
  Papp: 4.2 ×10⁻⁶ cm/s
[2]
  solubility thermodynamic at 24 h: 50 µg/mL (≈ 192 µM)
[3]
  solubility thermodynamic at 24 h: > 52 µg/mL
[4]
  solubility thermodynamic at 24 h: 49 µg/mL (≈ 188 µM)
[5]
  hepatic extraction ratio at 1 µM: 0.82
[6]
  logD: 1.9
[7]
  logD: 1.9

## COC(=O)c1ccc2c(C(=O)Nc3ccccc3)cn(C)c2c1
[1]
  logP: 2.9
[8]
  Papp: 2.2 ×10⁻⁶ cm/s
[2]
  solubility thermodynamic at 24 h: < 1 µg/mL
[3]
  solubility thermodynamic at 24 h: < 1 µg/mL
[4]
  solubility thermodynamic at 24 h: < 1 µg/mL
[6]
  logD: 3.4
[7]
  logD: 3.4

## COC(=O)c1ccc2c(c1)c(C(=O)c1ccccc1)cn2C(=O)c1ccccc1
[1]; read-out: logP
  logP: 5.2
[8]
  Papp: 1.3 ×10⁻⁶ cm/s
[2]
  solubility thermodynamic at 24 h: < 1 µg/mL
[3]
  solubility thermodynamic at 24 h: < 1 µg/mL
[4]
  solubility thermodynamic at 24 h: < 1 µg/mL
[6]; read-out: logD
  logD: 5.2
[7]; read-out: logD
  logD: 5.2

## COC(=O)c1ccc2ccc(C(=O)Nc3ccccc3)c-2cc1
[1]; read-out: logP
  logP: 3.8
[8]
  Papp: 0.4 ×10⁻⁶ cm/s
[2]
  solubility thermodynamic at 24 h: < 1 µg/mL
[3]
  solubility thermodynamic at 24 h: < 1 µg/mL
[4]
  solubility thermodynamic at 24 h: < 1 µg/mL
[6]; read-out: logD
  logD: 4
[7]; read-out: logD
  logD: 4

## CN(C)C(=O)Cc1ccc2ccn(C)c2c1
[1]; read-out: logP
  logP: 1.7
[8]
  Papp: 7.6 ×10⁻⁶ cm/s
[2]
  solubility thermodynamic at 24 h: > 54 µg/mL
[3]
  solubility thermodynamic at 24 h: > 53 µg/mL
[4]
  solubility thermodynamic at 24 h: > 53 µg/mL
[5]
  hepatic extraction ratio at 1 µM: < 0.23
[6]; read-out: logD
  logD: 1.9
[7]; read-out: logD
  logD: 1.7

## COC(=O)c1ccc2ccn(C(=O)c3ccccc3)c2c1
[1]; read-out: logP
  logP: 4.3
[8]
  Papp: 0.5 ×10⁻⁶ cm/s
[2]
  solubility thermodynamic at 24 h: < 1 µg/mL
[3]
  solubility thermodynamic at 24 h: < 1 µg/mL
[4]
  solubility thermodynamic at 24 h: < 1 µg/mL
[6]; read-out: logD
  logD: 4.4
[7]; read-out: logD
  logD: 4.3

## O=C(Nc1cc2cccccc-2c1)c1cccnc1
[1]; read-out: logP
  logP: 2.4
[8]
  Papp: 4.8 ×10⁻⁶ cm/s
[2]
  solubility thermodynamic at 24 h: 43 µg/mL (≈ 173 µM)
[3]
  solubility thermodynamic at 24 h: 3 µg/mL (≈ 12.1 µM)
[4]
  solubility thermodynamic at 24 h: 2 µg/mL (≈ 8.06 µM)
[5]
  hepatic extraction ratio at 1 µM: 0.71
[6]; read-out: logD
  logD: 1.3
[7]; read-out: logD
  logD: 1.3

## NC(=O)C1CCN(C(=O)c2c[nH]c3ccccc23)CC1
[1]
  logP: -0.2
[8]
  Papp: < 0.01 ×10⁻⁶ cm/s
[5]
  hepatic extraction ratio at 1 µM: < 0.23
[6]
  logD: 0.3
[7]; read-out: logD
  logD: -0.2

## CN1CCN(C(=O)c2ccc3[nH]cc(C(=O)c4ccccc4)c3c2)CC1
[1]; read-out: logP
  logP: 1.3
[8]
  Papp: 0.2 ×10⁻⁶ cm/s
[2]
  solubility thermodynamic at 24 h: > 74 µg/mL
[4]
  solubility thermodynamic at 24 h: 69 µg/mL (≈ 199 µM)
[5]
  hepatic extraction ratio at 1 µM: < 0.23
[6]; read-out: logD
  logD: 0.5
[7]; read-out: logD
  logD: 1.3

## O=C(NCCO)c1ccc2[nH]cc(C(=O)c3ccccc3)c2c1
[1]
  logP: 0.6
[8]
  Papp: 0.01 ×10⁻⁶ cm/s
[2]
  solubility thermodynamic at 24 h: 39 µg/mL (≈ 126 µM)
[3]
  solubility thermodynamic at 24 h: 18 µg/mL (≈ 58.4 µM)
[4]
  solubility thermodynamic at 24 h: 15 µg/mL (≈ 48.6 µM)
[5]
  hepatic extraction ratio at 1 µM: 0.53
[6]
  logD: 1.3
[7]
  logD: 1.3

## COC(=O)c1ccc2c(C(=O)c3ccccc3)c[nH]c2c1
[1]
  logP: 2.7
[8]
  Papp: 1.5 ×10⁻⁶ cm/s
[2]
  solubility thermodynamic at 24 h: < 1 µg/mL
[3]
  solubility thermodynamic at 24 h: < 1 µg/mL
[4]
  solubility thermodynamic at 24 h: < 1 µg/mL
[6]
  logD: 3.1
[7]; read-out: logD
  logD: 2.7

## O=C(NCCc1c[nH]c2ccccc12)c1ccc2[nH]cc(C(=O)c3ccccc3)c2c1
[1]
  logP: 2.8
[8]
  Papp: < 0.01 ×10⁻⁶ cm/s
[2]
  solubility thermodynamic at 24 h: < 1 µg/mL
[3]
  solubility thermodynamic at 24 h: < 1 µg/mL
[4]
  solubility thermodynamic at 24 h: 1 µg/mL (≈ 2.45 µM)
[5]
  hepatic extraction ratio at 1 µM: 0.84
[6]
  logD: 3.3
[7]; read-out: logD
  logD: 2.8

## CN(C)C(=O)Cc1ccc2cc[nH]c2c1
[1]
  logP: 1
[8]
  Papp: 1.3 ×10⁻⁶ cm/s
[2]
  solubility thermodynamic at 24 h: > 51 µg/mL
[3]
  solubility thermodynamic at 24 h: > 51 µg/mL
[4]
  solubility thermodynamic at 24 h: > 51 µg/mL
[5]
  hepatic extraction ratio at 1 µM: < 0.23
[6]
  logD: 1.4
[7]; read-out: logD
  logD: 1

## COC(=O)c1ccc2c(ccn2C(=O)c2ccccc2)c1
[1]; read-out: logP
  logP: 4.4
[8]
  Papp: 0.5 ×10⁻⁶ cm/s
[2]
  solubility thermodynamic at 24 h: < 1 µg/mL
[3]
  solubility thermodynamic at 24 h: < 1 µg/mL
[4]
  solubility thermodynamic at 24 h: < 1 µg/mL
[6]; read-out: logD
  logD: 4.5
[7]; read-out: logD
  logD: 4.4

## COC(=O)c1ccc2c(C(=O)c3ccccc3)cn(C(=O)c3ccccc3)c2c1
[1]; read-out: logP
  logP: 5.2
[8]
  Papp: 2.1 ×10⁻⁶ cm/s
[2]
  solubility thermodynamic at 24 h: < 1 µg/mL
[3]
  solubility thermodynamic at 24 h: < 1 µg/mL
[4]
  solubility thermodynamic at 24 h: < 1 µg/mL
[6]; read-out: logD
  logD: 5.2
[7]; read-out: logD
  logD: 5.2

## CN(C)C(=O)Cc1ccc2ccccc2c1
[1]
  logP: 2.4
[8]
  Papp: 4.7 ×10⁻⁶ cm/s
[2]
  solubility thermodynamic at 24 h: 41 µg/mL (≈ 192 µM)
[3]
  solubility thermodynamic at 24 h: 39 µg/mL (≈ 183 µM)
[4]
  solubility thermodynamic at 24 h: 40 µg/mL (≈ 188 µM)
[5]
  hepatic extraction ratio at 1 µM: 0.4
[6]
  logD: 2.7
[7]; read-out: logD
  logD: 2.4

## Cn1cc(C(=O)N2CCC(C(N)=O)CC2)c2ccccc21
[1]
  logP: 0.4
[8]
  Papp: 0.2 ×10⁻⁶ cm/s
[2]
  solubility thermodynamic at 24 h: > 71 µg/mL
[3]
  solubility thermodynamic at 24 h: 44 µg/mL (≈ 154 µM)
[4]
  solubility thermodynamic at 24 h: > 64 µg/mL
[5]
  hepatic extraction ratio at 1 µM: < 0.23
[6]
  logD: 1.1
[7]; read-out: logD
  logD: 0.4

## Cn1c(NC(=O)c2cccnc2)cc2ccccc21
[1]; read-out: logP
  logP: 1.3
[8]
  Papp: 4.9 ×10⁻⁶ cm/s
[2]
  solubility thermodynamic at 24 h: > 59 µg/mL
[5]
  hepatic extraction ratio at 1 µM: 0.23
[6]; read-out: logD
  logD: -0.1
[7]; read-out: logD
  logD: -0.1

Source: ChEMBL document CHEMBL5120825, “The azulene scaffold from a medicinal chemist's perspective: Physicochemical and in vitro parameters relevant for drug discovery” (Eur J Med Chem, 2022)
